In ChEMBL document CHEMBL2346610, “N-Alkyldeoxynojirimycin derivatives with novel terminal tertiary amide substitution for treatment of bovine viral diarrhea virus (BVDV), Dengue, and Tacaribe virus infections” (Bioorg Med Chem Lett, 2013) one finds CC50, Activity and EC50 data, which are given here for 20 compounds.

Structures are written as SMILES. Active and inactive are the calls of the source. No cut-off for these calls is given here.

The nature of series [1]: Cytotoxicity against MDBK cells by MTT assay. The series is classed as cell-based, Bos taurus. To be noted: cattle. In a few lines: (§1)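 Assays were run in MDBK cells. BVDV antiviral activity was measured by virus yield reduction and reported as EC50. Cytotoxicity was measured by MTT assay and reported as CC50.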
Background: Tetrazolium assays rely on reduction of a dye to a coloured formazan, in cell work by metabolically active cells.

Series [2] deals with Bovine viral diarrhea virus 1. In words: Reduction of BVDV E2 protein mobility rate infected in MDBK cells at EC50 after 22 hrs by Western blot analysis. The series is classed as functional, organism-based. In a few lines:
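MDBK cells were infected with BVDV at MOI 1 for 1 h, then mock-treated or compound-treated. Cells were harvested 22 h post-infection. Lysates were run on electrophoresis and Western blotted, detecting BVDV E2 glycoprotein and β-actin loading control simultaneously.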

The test system of series [3] is Bovine viral diarrhea virus 1. In words: Antiviral activity against BVDV infected in MDBK cells assessed as reduction of viral yield. The class given is functional, organism-based. As to conditions: Bovine viral diarrhea virus isolates and strains. In a few lines:
as §1

A short description of series [4]: Cytotoxicity against BHK cells by MTT assay. The series is classed as cell-based, Mesocricetus auratus. As to conditions: hamster.
Series [5] deals with Dengue virus. In words: Antiviral activity against Dengue virus infected in BHK cells. The series is classed as functional, organism-based.
The test system of series [6] is Tacaribe virus. In words: Antiviral activity against Tacaribe virus infected in human Huh7.5 cells. The series is classed as functional, organism-based. To be noted: Mammarenavirus tacaribeense, Huh-7.
Series [7] in a line: Cytotoxicity against human Huh7.5 cells by MTT assay. The series is classed as cell-based, Huh-7.

Usually CC50 stands for the concentration giving 50% cytotoxicity. A low value points to harm at low concentration. Usually EC50 stands for the concentration giving half of the maximal effect. Take `CC1CCCCC1NCCCCCCN1C[C@H](O)[C@@H](O)[C@H](O)[C@H]1CO` (stereo partly specified): the CC50 in series [1] was over 500 µM. Besides, the result in series [2] was inactive. The concentration giving a half-maximal response (EC50) in series [3] was over 100 µM.
`CC(C)(C)C(=O)N(CCCCCCN1C[C@H](O)[C@@H](O)[C@H](O)[C@H]1CO)C1CCC1`: the half-maximal cytotoxic concentration (CC50) in series [1] and in series [4] was over 500 µM in each case. Also, the 50% effective concentration (EC50) in series [5] was found to be 1.9 µM; in series [3], 0.8 µM.
For `CC(C)(C)C(=O)N(CCCCCCN1C[C@H](O)[C@@H](O)[C@H](O)[C@H]1CO)C12CC3CC(CC(C3)C1)C2`, the results for the CC50 in series [1], in series [7] and in series [4] were 420 µM, 170 µM and over 500 µM, respectively. Further, the half-maximal effective concentration (EC50) in series [6] stood at 0.21 µM; in series [5], 1.38 µM; in series [3], 0.21 µM.
Regarding `CC(C)(C)C(=O)N(CCCCCCN1C[C@H](O)[C@@H](O)[C@H](O)[C@H]1CO)C1CC1`, the CC50 in series [1] and in series [4] was over 500 µM each time. The result in series [2] was Active. The 50% effective concentration (EC50) in series [5] is 8.8 µM; in series [3] it was 3.75 µM.
As to `CC(=O)N(CCCCCCN1C[C@H](O)[C@@H](O)[C@H](O)[C@H]1CO)C1CCCCC1`, the half-maximal cytotoxic concentration (CC50) in series [1], in series [7] and in series [4] was over 500 µM throughout. For the same compound, the half-maximal effective concentration (EC50) amounted to 1 µM in series [6], 14 µM in series [5] and 0.28 µM in series [3].
`CC(C)(C)C(=O)N(CCCCCCN1C[C@H](O)[C@@H](O)[C@H](O)[C@H]1CO)C1C2CC3CC(C2)CC1C3` (stereo partly specified): the CC50 in series [1] stood at 180 µM; in series [7] it was 125 µM; in series [4], 192 µM. Moreover, the EC50 in series [6] is 0.5 µM; in series [5] it was 0.125 µM; in series [3] it was 0.31 µM.
Turning to `CC(C)(C)CC(=O)N(CCCCCCN1C[C@H](O)[C@@H](O)[C@H](O)[C@H]1CO)C1CCCCC1`, the cytotoxic concentration (CC50) in series [1], in series [7] and in series [4] was over 500 µM throughout. In series [2], the outcome was Active. Besides, the EC50 in series [6] came out at 0.4 µM; in series [5], 1.5 µM; in series [3], 0.18 µM.
Consider `CC(=O)N(CCCCCCN1C[C@H](O)[C@@H](O)[C@H](O)[C@H]1CO)c1cc(F)ccc1F`, for which the CC50 in series [1] was over 500 µM. Besides, the concentration giving a half-maximal response (EC50) in series [3] is 5 µM.
On to `CC(C)(C)OC(=O)NCCCCCCN1C[C@H](O)[C@@H](O)[C@H](O)[C@H]1CO`, for which the half-maximal cytotoxic concentration (CC50) in series [1] was over 500 µM. In addition, the result in series [2] was Active. The concentration giving a half-maximal response (EC50) in series [3] was determined as 2.5 µM.
As for `CC(C)(C)C(=O)N(CCCCCCN1C[C@H](O)[C@@H](O)[C@H](O)[C@H]1CO)c1ccc(F)cc1F`, the 50% cytotoxic concentration (CC50) in series [1], in series [7] and in series [4] was over 500 µM each time. In series [2], the outcome was Active. For the same compound, the EC50 was found to be 2.5 µM in series [6], 2.2 µM in series [5] and 0.25 µM in series [3].
In turn, `OC[C@@H]1[C@@H](O)[C@H](O)[C@@H](O)CN1CCCCCCN(C1CCCCC1)C1CCCCC1` showed a CC50 in series [1] of over 500 µM. Also, the result in series [2] was Active. The EC50 in series [3] came out at 6.3 µM.
Regarding `CC(C)(C)C(=O)N(CCCCCCN1C[C@H](O)[C@@H](O)[C@H](O)[C@H]1CO)C1CCCCCC1`, the half-maximal cytotoxic concentration (CC50) in series [1], in series [7] and in series [4] was over 500 µM each time. In addition, the EC50 is 1 µM in series [6], 0.8 µM in series [5] and 0.4 µM in series [3].
As for `CC(=O)N(CCCCCCN1C[C@H](O)[C@@H](O)[C@H](O)[C@H]1CO)c1ccc(F)cc1F`, the CC50 in series [1] is over 500 µM. Also, in series [2], the result was Active. In addition, the half-maximal effective concentration (EC50) in series [3] came out at 6 µM.
`CC1CCCCC1N(CCCCCCN1C[C@H](O)[C@@H](O)[C@H](O)[C@H]1CO)C(=O)C(C)(C)C` (stereo partly specified): the CC50 in series [1] is over 500 µM; in series [7], 310 µM; in series [4], over 500 µM. Moreover, in series [2], the outcome was Active. Besides, the EC50 in series [6] worked out at 0.2 µM; in series [5], 0.32 µM; in series [3] it was 0.22 µM.
For `CC1CCCCC1N(CCCCCCN1C[C@H](O)[C@@H](O)[C@H](O)[C@H]1CO)C(=O)OC(C)(C)C` (stereo partly specified), the figures for the CC50 in series [1], in series [7] and in series [4] were 250 µM, 240 µM and 230 µM, respectively. In addition, the result in series [2] was Active. The EC50 in series [6] was found to be 0.3 µM; in series [5] it was 0.3 µM; in series [3], 0.4 µM.
Consider `CC(C)(C)C(=O)N(CCCCCCN1C[C@H](O)[C@@H](O)[C@H](O)[C@H]1CO)C1CCCCCCC1`, for which the 50% cytotoxic concentration (CC50) in series [1] came to 270 µM; in series [7] it was 150 µM; in series [4] it was 208 µM. In addition, the EC50 in series [6] worked out at 0.29 µM; in series [5] it was 0.8 µM; in series [3], 0.24 µM.
Consider `CC(C)(C)C(=O)N(CCCCCCN1C[C@H](O)[C@@H](O)[C@H](O)[C@H]1CO)C1CCCCC1`, for which the figures for the cytotoxic concentration (CC50) in series [1], in series [7] and in series [4] were over 500 µM, 500 µM and over 500 µM, respectively. Moreover, the outcome in series [2] was Active. Also, the results for the 50% effective concentration (EC50) in series [6], in series [5] and in series [3] were 0.2 µM, 0.28 µM and 0.2 µM, respectively.
With `C[C@H]1CCCC[C@@H]1OCCCCCCN1C[C@H](O)[C@@H](O)[C@H](O)[C@H]1CO`, the 50% effective concentration (EC50) in series [3] was found to be 3.3 µM.
As for `CC(C)(C)C(=O)N(CCCCCCN1C[C@H](O)[C@@H](O)[C@H](O)[C@H]1CO)C1CCCC1`, the CC50 in series [1], in series [7] and in series [4] was over 500 µM in each case. Also, the half-maximal effective concentration (EC50) in series [6] was found to be 4 µM; in series [5], 2 µM; in series [3], 0.85 µM.
As for `CC(C)(C)C(=O)N(CCCCCCN1C[C@H](O)[C@@H](O)[C@H](O)[C@H]1CO)c1cc(F)ccc1F`, the half-maximal cytotoxic concentration (CC50) in series [1], in series [7] and in series [4] was over 500 µM each time. Moreover, the EC50 was determined as 0.62 µM in series [6], 5.4 µM in series [5] and 0.4 µM in series [3].
